Activity calls are given as the source filed them. No cut-off for these calls is given here.
How the values were obtained:
[1] = target: Fatty acid synthase (Mus musculus, UniProt P19096); assay: Inhibition of mouse FAS preincubated for 30 mins in presence of acetyl coenzyme A and NADPH followed by malonyl coenzyme A addition and measured after 3 mins by spectrophotometric analysis
How it was run: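 Crude mouse-liver FAS (196.2 U/mg) preincubated with compound, NADPH and acetyl-CoA in K2HPO4 buffer pH 7.0 at 37 °C for 30 min. Malonyl-CoA then added, and NADPH oxidation followed at 340 nm for 3 min at 37 °C. Inhibition computed against a compound-free control. IC50 from at least five concentrations, each in triplicate; mean ± SE of three experiments.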

[2] = tested on: HepG2; conditions: Homo sapiens, at 10 µM
[3] = target: Fatty acid synthase (Mus musculus) (UniProt P19096); assay: Inhibition of mouse FAS at 80 uM preincubated for 30 mins in presence of acetyl coenzyme A and NADPH followed by malonyl coenzyme A addition and measured after 3 mins by spectrophotometric analysis
Fatty acid synthase (Mus musculus), sequence (P19096 whole entry): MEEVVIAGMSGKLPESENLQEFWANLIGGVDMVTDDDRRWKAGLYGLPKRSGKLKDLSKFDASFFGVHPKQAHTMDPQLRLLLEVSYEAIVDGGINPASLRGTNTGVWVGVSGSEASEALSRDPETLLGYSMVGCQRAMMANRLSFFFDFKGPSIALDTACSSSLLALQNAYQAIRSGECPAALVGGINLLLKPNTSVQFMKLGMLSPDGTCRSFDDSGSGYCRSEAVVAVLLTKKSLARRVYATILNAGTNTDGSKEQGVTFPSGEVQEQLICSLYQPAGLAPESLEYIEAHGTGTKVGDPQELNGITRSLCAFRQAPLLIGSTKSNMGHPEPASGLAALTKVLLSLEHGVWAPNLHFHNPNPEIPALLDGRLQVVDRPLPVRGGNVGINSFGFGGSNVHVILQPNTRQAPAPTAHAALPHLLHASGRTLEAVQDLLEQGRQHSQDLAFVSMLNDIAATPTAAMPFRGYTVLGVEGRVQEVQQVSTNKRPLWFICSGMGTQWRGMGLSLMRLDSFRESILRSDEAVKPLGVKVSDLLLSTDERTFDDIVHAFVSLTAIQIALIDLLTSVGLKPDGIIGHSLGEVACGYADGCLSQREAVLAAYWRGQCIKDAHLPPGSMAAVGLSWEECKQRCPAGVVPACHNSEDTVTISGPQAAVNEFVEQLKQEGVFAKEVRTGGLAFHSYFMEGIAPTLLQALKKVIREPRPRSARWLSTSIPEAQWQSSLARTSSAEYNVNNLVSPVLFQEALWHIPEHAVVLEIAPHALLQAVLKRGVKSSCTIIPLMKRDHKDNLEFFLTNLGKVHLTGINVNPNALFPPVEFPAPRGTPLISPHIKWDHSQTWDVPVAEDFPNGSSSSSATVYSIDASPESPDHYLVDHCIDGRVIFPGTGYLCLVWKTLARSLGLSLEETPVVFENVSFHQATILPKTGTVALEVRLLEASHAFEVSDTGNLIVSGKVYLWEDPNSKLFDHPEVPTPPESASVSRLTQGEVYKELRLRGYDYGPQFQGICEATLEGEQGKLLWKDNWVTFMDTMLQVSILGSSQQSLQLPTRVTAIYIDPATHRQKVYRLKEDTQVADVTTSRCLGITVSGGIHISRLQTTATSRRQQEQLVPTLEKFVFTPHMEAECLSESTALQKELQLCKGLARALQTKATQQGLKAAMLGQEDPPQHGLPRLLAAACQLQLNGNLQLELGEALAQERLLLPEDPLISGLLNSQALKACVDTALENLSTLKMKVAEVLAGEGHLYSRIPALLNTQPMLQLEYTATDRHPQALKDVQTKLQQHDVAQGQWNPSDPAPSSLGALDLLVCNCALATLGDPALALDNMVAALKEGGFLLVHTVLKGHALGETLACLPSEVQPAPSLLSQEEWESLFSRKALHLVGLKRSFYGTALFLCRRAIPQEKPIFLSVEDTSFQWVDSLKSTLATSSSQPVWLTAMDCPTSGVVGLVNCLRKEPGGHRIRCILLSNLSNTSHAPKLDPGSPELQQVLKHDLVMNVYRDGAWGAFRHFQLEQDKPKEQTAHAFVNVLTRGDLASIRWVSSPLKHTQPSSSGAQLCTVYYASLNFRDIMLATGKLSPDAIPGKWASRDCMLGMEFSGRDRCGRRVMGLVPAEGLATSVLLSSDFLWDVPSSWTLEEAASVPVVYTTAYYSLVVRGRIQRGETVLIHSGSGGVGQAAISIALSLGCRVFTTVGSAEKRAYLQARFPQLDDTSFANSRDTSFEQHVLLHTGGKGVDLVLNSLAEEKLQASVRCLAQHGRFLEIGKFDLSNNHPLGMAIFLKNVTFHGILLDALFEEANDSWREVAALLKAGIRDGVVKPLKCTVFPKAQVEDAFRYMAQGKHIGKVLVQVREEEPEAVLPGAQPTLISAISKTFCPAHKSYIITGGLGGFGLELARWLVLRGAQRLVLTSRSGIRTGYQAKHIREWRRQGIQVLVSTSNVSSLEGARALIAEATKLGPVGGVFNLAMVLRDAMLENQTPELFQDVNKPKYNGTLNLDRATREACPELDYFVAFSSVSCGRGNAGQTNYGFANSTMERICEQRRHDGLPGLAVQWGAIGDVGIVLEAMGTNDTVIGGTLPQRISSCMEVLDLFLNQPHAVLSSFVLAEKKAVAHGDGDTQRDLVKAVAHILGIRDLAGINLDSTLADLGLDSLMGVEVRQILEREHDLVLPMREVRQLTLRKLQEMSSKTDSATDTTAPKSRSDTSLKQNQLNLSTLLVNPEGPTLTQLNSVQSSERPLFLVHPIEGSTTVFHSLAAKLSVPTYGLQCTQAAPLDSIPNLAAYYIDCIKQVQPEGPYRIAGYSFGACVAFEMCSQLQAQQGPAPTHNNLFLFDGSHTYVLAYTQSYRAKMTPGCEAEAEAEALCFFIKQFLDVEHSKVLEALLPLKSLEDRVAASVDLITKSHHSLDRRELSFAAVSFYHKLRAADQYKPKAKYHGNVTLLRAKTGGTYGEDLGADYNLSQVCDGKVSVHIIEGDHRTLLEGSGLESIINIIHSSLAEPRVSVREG

Fatty acid synthase, sequence (P19096 whole entry): as above

SMILES | IC50 [1] [µM] | inhibition [3] | inhibition [2]
CC1(C)COC(=O)[C@@H]1OC(=O)c1ccc(Cl)cc1 | 19.2 |  | Active
CC1(C)COC(=O)[C@@H]1OC(=O)c1ccc(Br)cc1 |  | inactive | 
CCCC(=O)O[C@H]1C(=O)OCC1(C)C | 28.2 |  | 
CC1(C)COC(=O)[C@@H]1OC(=O)c1ccc(C#N)cc1 | 21.5 |  | Active
CC(=O)Oc1cc(C(=O)O[C@H]2C(=O)OCC2(C)C)cc(OC(C)=O)c1OC(C)=O | 13.9 |  | Active
CC(C)Cc1ccc(C(C)C(=O)O[C@H]2C(=O)OCC2(C)C)cc1 (some centres not stated) | 28.2 |  | 
CC(=O)O[C@H]1C(=O)OCC1(C)C | 33.2 |  | 
CC1(C)COC(=O)[C@@H]1OC(=O)c1ccc(I)cc1 |  | inactive | 
CC1(C)COC(=O)[C@@H]1O |  | inactive | 
CC1(C)COC(=O)[C@@H]1OC(=O)c1ccc(F)cc1 |  | inactive | 
COc1ccc(C(=O)O[C@H]2C(=O)OCC2(C)C)cc1 | 13.7 |  | Active

More lines, main results first:

IC50 [1] [µM] | inhibition [3] | SMILES | inhibition [2]
 | inactive | CCCCCCCCCCCCCCCCCC(=O)O[C@H]1C(=O)OCC1(C)C | 
13.9 |  | C=C1C(=O)OC(CCCCCCCC)C1C(=O)O (configuration not stated) | Active
27.7 |  | CCCCc1ccc(C(=O)O[C@H]2C(=O)OCC2(C)C)cc1 | 
23 |  | CC1(C)COC(=O)[C@@H]1OC(=O)c1ccccc1 | inactive
20.8 |  | CCCCCCCC(=O)O[C@H]1C(=O)OCC1(C)C | Active
 | inactive | CCOc1ccc(C(=O)O[C@H]2C(=O)OCC2(C)C)cc1 | 
19.6 |  | CCCCCCCCCCCCCCCC(=O)O[C@H]1C(=O)OCC1(C)C | Active
17.2 |  | Cc1ccc(C(=O)O[C@H]2C(=O)OCC2(C)C)cc1 | inactive
23.3 |  | CCCCCC(=O)O[C@H]1C(=O)OCC1(C)C | Active
15.2 |  | CCCCCCCCCCCC(=O)O[C@H]1C(=O)OCC1(C)C | Active
